# Test results as given in ChEMBL document CHEMBL4706575, “Nonpeptidic quinazolinone derivatives as dual nucleotide-binding oligomerization domain-like receptor 1/2 antagonists for adjuvant cancer chemotherapy” (Eur J Med Chem, 2020).
# What was measured:
# [1] = molecular target: T1, Nucleotide-binding oligomerization domain-containing protein 2 (Homo sapiens, UniProt Q9HC29); assay: Antagonist activity at NOD2 in HEK-Blue hNOD2 cells assessed as inhibition of MDP-induced NFkappaB activation-mediated SEAP release preincubated for 3 hrs followed by MDP addition and measured after 20 hrs by spectrophotometric method; format: cell-based
# Method in brief: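 HEK-Blue hNOD2 cells preincubated 3 h with a range of concentrations, then MDP 100 ng/mL for 20 h. SEAP quantified. SRB assay run to exclude cytotoxicity. IC50 by nonlinear semi-logarithmic fit, mean ± SD, n = 3.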
# [2] = molecular target: T2, Nucleotide-binding oligomerization domain-containing protein 1 (Homo sapiens) (UniProt Q9Y239); assay: Antagonist activity at NOD1 in HEK-Blue hNOD1 cells assessed as inhibition of C12-iE-DAP-induced NFkappaB activation-mediated SEAP release at 5 uM preincubated for 3 hrs followed by C12-iE-DAP addition and measured after 20 hrs by spectrophotometric method relative to control; format: cell-based; conditions: time 23.0 hrs
# T2 sequence (whole entry): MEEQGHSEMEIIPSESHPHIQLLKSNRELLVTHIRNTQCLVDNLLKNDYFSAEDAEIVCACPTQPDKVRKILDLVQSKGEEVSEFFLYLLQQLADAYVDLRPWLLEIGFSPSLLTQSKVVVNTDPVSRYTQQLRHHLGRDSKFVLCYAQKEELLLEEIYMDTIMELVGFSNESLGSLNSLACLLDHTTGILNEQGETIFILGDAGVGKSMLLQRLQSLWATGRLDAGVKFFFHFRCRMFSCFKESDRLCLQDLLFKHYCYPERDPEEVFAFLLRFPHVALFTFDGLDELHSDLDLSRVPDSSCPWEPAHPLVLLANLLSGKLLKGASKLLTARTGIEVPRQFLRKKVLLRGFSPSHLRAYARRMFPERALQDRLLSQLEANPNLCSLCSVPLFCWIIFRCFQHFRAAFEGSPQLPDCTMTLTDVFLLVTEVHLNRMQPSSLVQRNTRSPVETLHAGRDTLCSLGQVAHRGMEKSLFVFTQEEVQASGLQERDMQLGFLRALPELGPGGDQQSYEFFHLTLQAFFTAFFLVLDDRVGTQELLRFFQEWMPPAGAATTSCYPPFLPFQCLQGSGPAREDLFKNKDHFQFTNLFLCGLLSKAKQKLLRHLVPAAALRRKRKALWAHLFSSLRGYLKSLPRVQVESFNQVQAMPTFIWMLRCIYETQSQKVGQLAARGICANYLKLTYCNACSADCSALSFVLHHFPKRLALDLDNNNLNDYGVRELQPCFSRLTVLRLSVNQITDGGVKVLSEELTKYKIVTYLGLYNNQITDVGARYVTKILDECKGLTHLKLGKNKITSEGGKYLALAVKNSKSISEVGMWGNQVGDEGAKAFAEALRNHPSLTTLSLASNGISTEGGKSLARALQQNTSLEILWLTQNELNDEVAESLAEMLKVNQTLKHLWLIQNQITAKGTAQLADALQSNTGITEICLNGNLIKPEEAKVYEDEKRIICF
# [3] = molecular target: T1, Nucleotide-binding oligomerization domain-containing protein 2; assay: Antagonist activity at NOD2 in HEK-Blue hNOD2 cells assessed as inhibition of MDP-induced NFkappaB activation-mediated SEAP release at 5 uM preincubated for 3 hrs followed by MDP addition and measured after 20 hrs by spectrophotometric method relative to control; format: cell-based; conditions: time 23.0 hrs
# [4] = Half life in mouse liver microsomes at 1.25 uM preincubated for 5 mins followed by NADPH generating system addition and measured for 120 mins by LC-MS/MS analysis; format: ADME, Microsome
# Method in brief: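 Mouse liver microsomes (1.25 mg/mL protein) in 100 mM phosphate pH 7.4 with 1.25 µM compound, preincubated 5 min at 37 °C. Reaction started with NADPH-generating system (1 mM NADP, 10 mM MgCl2, 10 mM G6P, 0.5 U/mL G6PDH). Sampled at 0–120 min, quenched with MeOH/ACN 1:1, analysed by LC-MS/MS.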
# [5] = molecular target: T3, Nucleotide-binding oligomerization domain-containing protein 1 (Homo sapiens, UniProt Q9Y239); assay: Antagonist activity at NOD1 in HEK-Blue hNOD1 cells assessed as inhibition of C12-iE-DAP-induced NFkappaB activation-mediated SEAP release preincubated for 3 hrs followed by C12-iE-DAP addition and measured after 20 hrs by spectrophotometric method; format: cell-based
# T3 sequence (Q9Y239 whole entry): T2 sequence (whole entry)
# [6] = molecular target: T1, Nucleotide-binding oligomerization domain-containing protein 2; assay: Antagonist activity at recombinant human NOD2 expressed in HEK293 cells assessed as inhibition of MDP-induced IL8 release measured after 24 hrs by HTRF assay; format: cell-based
# [7] = molecular target: T3, Nucleotide-binding oligomerization domain-containing protein 1; assay: Antagonist activity at recombinant human NOD1 expressed in HEK293 cells assessed as inhibition of C12-iE-DAP-induced IL8 release measured after 24 hrs by HTRF assay; format: cell-based
# T1 sequence (Q9HC29 whole entry, the tested form may be a part): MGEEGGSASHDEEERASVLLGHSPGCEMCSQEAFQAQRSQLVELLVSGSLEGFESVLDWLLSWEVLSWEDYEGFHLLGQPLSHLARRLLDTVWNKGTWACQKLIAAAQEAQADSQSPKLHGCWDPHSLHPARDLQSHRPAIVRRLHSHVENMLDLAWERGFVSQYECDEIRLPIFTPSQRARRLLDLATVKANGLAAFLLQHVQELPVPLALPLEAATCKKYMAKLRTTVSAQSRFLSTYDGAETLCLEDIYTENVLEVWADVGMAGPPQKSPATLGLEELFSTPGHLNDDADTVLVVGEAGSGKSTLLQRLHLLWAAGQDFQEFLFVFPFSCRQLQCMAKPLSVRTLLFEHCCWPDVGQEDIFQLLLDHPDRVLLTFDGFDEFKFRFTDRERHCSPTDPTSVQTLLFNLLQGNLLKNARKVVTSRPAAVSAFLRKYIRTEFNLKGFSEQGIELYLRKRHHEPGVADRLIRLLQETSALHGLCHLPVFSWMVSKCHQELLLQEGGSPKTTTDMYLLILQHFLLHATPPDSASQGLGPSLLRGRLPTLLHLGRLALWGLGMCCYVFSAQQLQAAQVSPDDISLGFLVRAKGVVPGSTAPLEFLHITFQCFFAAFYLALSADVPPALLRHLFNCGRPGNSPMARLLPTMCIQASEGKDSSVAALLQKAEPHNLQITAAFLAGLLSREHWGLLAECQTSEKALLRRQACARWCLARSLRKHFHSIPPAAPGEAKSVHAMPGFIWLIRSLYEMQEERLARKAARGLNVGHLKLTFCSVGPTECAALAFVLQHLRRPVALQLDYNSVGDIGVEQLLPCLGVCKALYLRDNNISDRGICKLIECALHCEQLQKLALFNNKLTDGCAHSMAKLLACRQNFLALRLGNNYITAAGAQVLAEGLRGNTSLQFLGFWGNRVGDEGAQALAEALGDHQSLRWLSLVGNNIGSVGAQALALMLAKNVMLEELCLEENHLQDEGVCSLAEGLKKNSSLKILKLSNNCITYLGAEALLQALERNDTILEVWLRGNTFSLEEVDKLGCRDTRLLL
Compound,IC50 [1] [µM],inhibition ([2]; filed as antagonist) [%],inhibition ([3]; filed as antagonist) [%],half-life at 1.25 µM [4] [min],IC50 [5] [µM],other results
CN(C)c1cccc(Oc2cc3c(=O)[nH]cnc3cc2NC(=O)COCc2ccc(C(F)(F)F)cc2)c1,0.8,50.4,54,–,–,–
O=C(NCCCOc1ccc(C(F)(F)F)cc1)c1cc2ncn(CC(=O)N3CCCCC3)c(=O)c2cc1-c1cccc(Cl)c1,0.8,93.2,–,15.6,0.8,–
COC(=O)Cn1cnc2cc(NC(=O)COCc3ccc(F)cc3)c(Oc3cccc(N(C)C)c3)cc2c1=O,–,–,42.5,–,–,inhibition [2]: 33.4%
O=C(COCc1ccc(C(F)(F)F)cc1)Nc1cc2ncn(CC(=O)N3CCCC(F)(F)C3)c(=O)c2cc1Oc1cccc(N2CCOCC2)c1,0.5,88.2,–,12.9,0.54,–
COC(=O)Cn1cnc2cc(NC(=O)CCCOc3ccc(C(F)(F)F)cc3)c(Oc3cccc(N4CCOCC4)c3)cc2c1=O,–,91.2,–,9.6,1.38,–
CN(C)c1cccc(Oc2cc3c(=O)[nH]cnc3cc2NC(=O)CCCOc2ccc(C(F)(F)F)cc2)c1,4.77,59.1,58.5,–,5.64,–
COC(=O)Cn1cnc2cc(NC(=O)COCc3ccccc3)c(Oc3cccc(N(C)C)c3)cc2c1=O,–,47.6,–,–,–,inhibition [3]: 35%
CN(C)c1cccc(Oc2cc3c(=O)n(CC(=O)N4CCCC(F)(F)C4)cnc3cc2NC(=O)COCc2ccc(C(F)(F)F)cc2)c1,0.66,90.4,94.2,–,0.14,–
O=C(NCCOCc1ccc(C(F)(F)F)cc1)c1cc2nc[nH]c(=O)c2cc1-c1cccc(Cl)c1,–,64.4,–,22.9,1.34,–
CCc1ccc(S(=O)(=O)Nc2cc(-n3c(C)nc4ccccc4c3=O)ccc2F)s1,–,–,–,–,–,IC50 [6]: > 50 µM
O=C(O)Cn1cnc2cc(C(=O)NCCCOc3ccc(C(F)(F)F)cc3)c(-c3cccc(Cl)c3)cc2c1=O,–,–,–,22.9,–,inhibition [2]: 22%
COC(=O)Cn1cnc2cc(NC(=O)COCc3ccc(C(F)(F)F)cc3)c(Oc3cccc(N(C)C)c3)cc2c1=O,0.99,85.4,76.9,–,1.15,–
CN(C)c1cccc(Oc2cc3c(=O)n(CC(=O)N4CCCCC4)cnc3cc2NC(=O)COCc2ccc(C(F)(F)F)cc2)c1,1.75,87.5,92.4,–,0.26,–
CN(C)c1cccc(Oc2cc3c(=O)n(CC(=O)N4CCC(F)CC4)cnc3cc2NC(=O)COCc2ccc(C(F)(F)F)cc2)c1,1.11,89.1,94.3,–,0.21,–
O=C(Cn1c(CCNC(=O)c2ccccc2)nc2ccccc21)Nc1ccc2c(c1)CCC2,–,–,–,–,–,IC50 [7]: > 50 µM; IC50 [6]: 3.3 µM
O=C(CCCOc1ccc(C(F)(F)F)cc1)Nc1cc2nc[nH]c(=O)c2cc1Oc1cccc(N2CCOCC2)c1,–,65.4,–,10.1,2.48,–
CN(C)c1cccc(Oc2cc3c(=O)[nH]cnc3cc2NC(=O)COCc2ccc(C#N)cc2)c1,–,–,–,–,9.33,inhibition [2]: 30.4%; inhibition [3]: 19.3%
CN(C)c1cccc(Oc2cc3c(=O)n(CC(=O)N4CCC(F)(F)CC4)cnc3cc2NC(=O)COCc2ccc(C(F)(F)F)cc2)c1,1.18,82,87,–,0.27,–
